From paper PMC4633019 (Journal of natural products, 2015)
≈ marks a conversion by molar mass, not a printed value. Where a SMILES comes first, the peptide text is derived from it. [ ]: non-standard residue; d: D form. The star is where a group is joined. Sta = CC(C)C[C@H](N)[C@@H](O)CC(=O)O; Isovaleryl = CC(C)CC(=O)*

Assays:
HEK293 cells = assay: Mammalian cell viability assay; assay type: cell-based, human; details: up to highest tested concentrations
Summary of the method: (§1)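 Viability was read with Cell TiterGlo reagent, used according to the manufacturer's instructions, in 1536-well format with a plate-imager read-out. The same procedure was applied to human RBCs.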

HepG2 cells = assay: Mammalian cell viability assay; assay type: cell-based, human; details: up to highest tested concentrations
Summary of the method: as §1

[1] = system: Plasmodium falciparum (cp250, Dd2, HB3, 7G8, GB4 lines); assay: SYBR Green DNA-staining parasite viability assay; assay type: cell-based
Summary of the method: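 Infected RBCs (0.3% parasitemia, 2.5% hematocrit final) in culture medium received pin-transferred test compound. Incubated 72 h at 37 °C in humidified 5% CO2. Lysis buffer was then added (20 mM Tris-HCl, 10 mM EDTA, 0.16% saponin, 1.6% Triton-X, 10× SYBR Green I), followed by overnight incubation at 22–24 °C in the dark. Fluorescence was read at 485/535 nm. Controls: artemisinin and mefloquine as positive, DMSO as negative.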

Jurkat cells = details: cited from earlier work
[2] = system: P. falciparum plasmepsins (aspartyl protease activity of Pf extracts); assay: Plasmepsin protease assay with P. falciparum extract and FRET peptide substrate; assay type: biochemical, Plasmodium falciparum; details: freshly prepared P. falciparum extracts

SMILES	toxicity to HEK293 cells (in words) (HEK293 cells)	toxicity to HepG2 cells (in words) (HepG2 cells)	EC50 (cytotoxicity) (Jurkat cells)	further results
COCC(=O)N[C@@H](C(=O)N1NCCC[C@H]1C(=O)N[C@@H](Cc1ccccc1)[C@@H](O)[C@H](C)C(=O)N[C@@H]1CCN(C(N)=O)C1=O)[C@H](O)C(C)C [25-epi-actinoramide A]	no toxicity	no toxicity	–	–
COCC(=O)N[C@@H](C(=O)N1NCCC[C@H]1C(=O)N[C@@H](Cc1ccccc1)[C@@H](O)[C@H](C)C(=O)NC1CNC(=O)NC1=O)[C@H](O)C(C)C (stereo partly drawn) [Actinoramide F, actinoramide F]	–	–	–	antimalarial activity (in words) [1]: no antimalarial activity
COCC(=O)N[C@@H](C(=O)N1NCCC[C@H]1C(=O)N[C@@H](Cc1ccccc1)[C@@H](O)[C@H](C)C(=O)N[C@H]1CCN(C(N)=O)C1=O)[C@H](O)C(C)C [actinoramide A]	no toxicity	no toxicity	≈ 60 μg/mL	–
COCC(=O)N[C@@H](C(=O)N1N=CCC[C@H]1C(=O)N[C@@H](Cc1ccccc1)[C@@H](O)[C@H](C)C(=O)N[C@H]1CCN(C(N)=O)C1=O)[C@H](O)C(C)C [actinoramide D]	–	–	–	decrease in potency (vs actinoramide A) ([1]; depending on the parasite strain): 6–20 fold
COCC(=O)N[C@@H](C(=O)N1NCCC[C@H]1C(=O)N[C@@H](Cc1ccccc1)[C@@H](O)[C@H](C)C(=O)N[C@H]1CCC(=O)NC1=O)[C@H](O)C(C)C [padanamide B, reference compound]	–	–	~20 µg/mL (≈ 30.9 µM)	–
CC(C)CC(=O)N[C@H](C(=O)N[C@H](C(=O)N[C@@H](CC(C)C)[C@@H](O)CC(=O)N[C@@H](C)C(=O)N[C@@H](CC(C)C)[C@@H](O)CC(=O)O)C(C)C)C(C)C [pepstatin] (Isovaleryl-VV[Sta]A[Sta]-OH)	–	–	–	inhibition of aspartyl protease (plasmepsin) activity (in words) [2]: potently inhibited
